Series [1] in a line: folding enthalpy; higher = less favourable; fluorescence melt of hairpins on a sequencing array, two-state fit. The note with it: sodium 0.088 M. In short, it runs like this:
(§1)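 To match UV melts, fitted temperatures were raised by 9.35 °C. These fits were bootstrapped two-state models that gave melting temperature and folding enthalpy, combined by inverse variance over four replicates. The input was normalised Cy3 fluorescence of library hairpins with annealed Cy3 and quencher oligos on a sequenced MiSeq flow cell, imaged in 50 mM Na-HEPES pH 8.0, 25 mM NaCl in 2.5 °C steps up to 60 °C.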

The nature of series [2]: melting temperature; fluorescence melt of hairpins on a sequencing array, two-state fit, raised by 9.35 °C to match UV melts. The note with it: sodium 0.088 M. In short, it runs like this: as §1

With GATCCTGTTTAGGATC ((((((....)))))), in series [1], the folding enthalpy was -44.3 kcal/mol. Moreover, the Tm in series [2] was 52.6 °C.

On to GGTTCCGAAAGGAGACC ((((((....))).))), for which the folding enthalpy in series [1] is -23.8 kcal/mol. In series [2], the Tm turned out to be 47.6 °C.

With GGTTTAGGAAACTGAACC ((((.((....)).)))), the folding enthalpy in series [1] was -31.8 kcal/mol. Further, the Tm in series [2] amounted to 43.2 °C.

For GTCCCCACGAAAGTGGAC (((..(((....)))))), in series [1], the folding enthalpy was -6.73 kcal/mol. The Tm in series [2] was found to be 29.3 °C.

For the sequence GGTAGCGAAAGCTGTACC ((((((....)))..))), the folding enthalpy in series [1] was -19.9 kcal/mol. The Tm in series [2] was 40.7 °C.

Take GGCATCTCGAAAGAGGCC (((..(((....)))))): in series [1], the folding enthalpy is -26.6 kcal/mol. For the same sequence, the Tm in series [2] came out at 51.2 °C.

As for GGAAGGACGAAAGTCTCC (((..(((....)))))), the folding enthalpy in series [1] is -12.8 kcal/mol. The Tm in series [2] stood at 33.1 °C.

As for GCTGGTGGAAACATCAGC ((((.((....)).)))), the folding enthalpy in series [1] is -39.5 kcal/mol. Moreover, the Tm in series [2] came out at 53.4 °C.

For the sequence GCGCGGCGAAAGCTTCGC (((..((....))..))), the folding enthalpy in series [1] is -20.8 kcal/mol. The Tm in series [2] amounted to 55.8 °C.

Turning to GATCCTGTGAAGGATC ((((((....)))))), the folding enthalpy in series [1] is -35.4 kcal/mol. For the same sequence, the Tm in series [2] is 58.4 °C.

Turning to GCTAGAGCGAAAGCTAGC (((..(((....)))))), in series [1], the folding enthalpy was -21.7 kcal/mol. Moreover, in series [2], the Tm came to 47.4 °C.

For GCTCTCCGAAAGGATAGC (((.(((....))).))), the folding enthalpy in series [1] was -34.7 kcal/mol. Further, in series [2], the Tm was found to be 49.1 °C.

In the case of GTCTACCCGAAAGGGGAC (((..(((....)))))), the folding enthalpy in series [1] was -13.8 kcal/mol. The Tm in series [2] turned out to be 36.2 °C.

Regarding GTGTGCGAAAGCACGCAC ((((((....)))..))), in series [1], the folding enthalpy is -9.49 kcal/mol. Further, the Tm in series [2] turned out to be 61.1 °C.

As for GGACGAGGAAACTTGTCC ((((.((....)).)))), in series [1], the folding enthalpy was -43.5 kcal/mol. In addition, the Tm in series [2] was determined as 50.7 °C.

In the case of GCGGTTACCGC ((((...)))), the folding enthalpy in series [1] was -28.8 kcal/mol. Also, the Tm in series [2] stood at 59.2 °C.

Turning to GGATCTTCGAAAGAATCC (((..(((....)))))), in series [1], the folding enthalpy was -10.7 kcal/mol. For the same sequence, the Tm in series [2] stood at 25.8 °C.

As to GACTCGGGAAACCGAGCC (.(((((....))))).), in series [1], the folding enthalpy is -17 kcal/mol. Further, the Tm in series [2] came out at 47.8 °C.

As to GGTCTCGAAAGAGGTACC ((((((....)))..))), the folding enthalpy in series [1] was -19.9 kcal/mol. Also, the Tm in series [2] was 35 °C.

Take GGTTACCGAAAGGTACC (((.(((....)))))): in series [1], the folding enthalpy was -20.4 kcal/mol. Moreover, the Tm in series [2] turned out to be 51 °C.

As to CGGACCGGAAACGGCCG (((.(((....)))))), the folding enthalpy in series [1] was -28.9 kcal/mol. Further, in series [2], the Tm was 56 °C.

Turning to GAAGAACGAAAGTTTTTC (((.(((....))).))), in series [1], the folding enthalpy is -28.8 kcal/mol. Also, the Tm in series [2] was determined as 36 °C.

As for GAAGAGAAATCTTC (((((....))))), in series [1], the folding enthalpy is -10.9 kcal/mol. Further, the Tm in series [2] was 30.6 °C.

On to GCAGCAGGAAACCGCTAC (.(((.(....).))).), for which, in series [1], the folding enthalpy is -14.6 kcal/mol. In addition, the Tm in series [2] was found to be 28.1 °C.

In the case of GCTTTCGAAAGAAGTAGC ((((((....)))..))), the folding enthalpy in series [1] was -23 kcal/mol. Moreover, the Tm in series [2] amounted to 34 °C.

Turning to GCGCTTGCGAAAGCACGC (((..(((....)))))), the folding enthalpy in series [1] was -15.9 kcal/mol. In addition, the Tm in series [2] was found to be 55.2 °C.

As to GCGACCGAAAGGTACGC ((((((....))).))), the folding enthalpy in series [1] is -23.8 kcal/mol. Moreover, in series [2], the Tm amounted to 58.1 °C.

Take GCAGCGCGAAAGCCCGGC ((.(.((....)).).)): the folding enthalpy in series [1] is -17.6 kcal/mol. Also, the Tm in series [2] was found to be 39.3 °C.

For the sequence GGACACGGAAACACGTCC ((((..(....)..)))), the folding enthalpy in series [1] was -21.8 kcal/mol. The Tm in series [2] stood at 36.4 °C.

Consider CGGACGGAAACGTAGCCG ((((((....)))..))), for which, in series [1], the folding enthalpy is -23.6 kcal/mol. The Tm in series [2] stood at 33.4 °C.

Consider GTCTAGGGAAACCTAGAC (((((((....))))))), for which the folding enthalpy in series [1] is -40.4 kcal/mol. Also, in series [2], the Tm turned out to be 56.2 °C.

Regarding GTAGTGGGAAACCATTGC (.(.(((....))).).), in series [1], the folding enthalpy is -10.3 kcal/mol. Further, in series [2], the Tm amounted to 24.3 °C.

Consider GCTTGCGGAAACGTGAGC (((..((....))..))), for which the folding enthalpy in series [1] was -31.5 kcal/mol. Moreover, in series [2], the Tm is 46.5 °C.

Regarding GATCTCTGGGGAGATC ((((((....)))))), the folding enthalpy in series [1] is -41.2 kcal/mol. Also, in series [2], the Tm turned out to be 56.4 °C.

Take GCATAGCGAAAGCTTCGC ((..(((....)))..)): in series [1], the folding enthalpy is -10.1 kcal/mol. For the same sequence, in series [2], the Tm came to 34.6 °C.

Take GATCTCCATGAGATC ((((((...)))))): the folding enthalpy in series [1] is -42.1 kcal/mol. In addition, in series [2], the Tm amounted to 53.3 °C.

As for GTAGGAGGAAACCCCTAC (((((.(....).))))), the folding enthalpy in series [1] was -32.4 kcal/mol. Moreover, in series [2], the Tm came out at 38.3 °C.

These data come from the array DNA melting data of Ke et al. (doi:10.1101/2024.01.08.574731).
